The list is not random: actives were taken first. Their share in the collection is about 2.6%.
PG9 Ab binder = binders of HIV-1 gp120 antibody PG9, primary screen, biochemical, TR-FRET; HIV-1 gp120 / PG9 antibody interaction; TR-FRET gp120-PG9 antibody binding; inhibition, % at 6.7 µM; 0.43% of 360,000 active; in the data active means inhibition above about 8.5%
NR2E3 ag-1 = inhibitors of NR2E3-RetCOR corepressor binding, primary screen, NR2E3 agonist project, biochemical, TR-FRET, GST-NR2E3, biotin-RetCOR; 0.12% of 320,000 active; Photoreceptor-specific nuclear receptor (Homo sapiens), Q9Y5X4; inhibition of corepressor binding, % at 4.78 µM; 1536-well;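 active means percent inhibition above the cutoff of mean plus 3 SD of all tested compounds, set per screening campaign, cut at about 20% in these data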;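 further: 0% = DMSO wells and 100% = biotin wells as full block of FRET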
Target sequence (Q9Y5X4 whole entry, looked up): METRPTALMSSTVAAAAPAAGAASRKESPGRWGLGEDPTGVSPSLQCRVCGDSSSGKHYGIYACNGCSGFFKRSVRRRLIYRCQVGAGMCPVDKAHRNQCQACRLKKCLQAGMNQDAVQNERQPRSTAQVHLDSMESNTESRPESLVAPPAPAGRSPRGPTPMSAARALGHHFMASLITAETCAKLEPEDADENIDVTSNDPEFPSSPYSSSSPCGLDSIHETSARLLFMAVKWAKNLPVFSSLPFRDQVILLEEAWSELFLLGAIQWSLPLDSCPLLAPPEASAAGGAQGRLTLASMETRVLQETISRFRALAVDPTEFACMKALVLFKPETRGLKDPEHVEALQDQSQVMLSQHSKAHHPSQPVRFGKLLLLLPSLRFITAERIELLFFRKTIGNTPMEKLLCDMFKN
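system = GST-tagged NR2E3 plus biotinylated RetCOR corepressor | input = 1.35 nM GST-NR2E3 | also added = 7 nM biotin-RetCOR | schedule = 5 h incubation at 4 °C | measured by = TR-FRET with europium anti-GST and streptavidin-D2, 340 nm excitation | read-out = percent loss of FRET ratio relative to control wells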
Rev-erbA mod = modulators of Rev-erb alpha DNA binding, primary screen, biochemical, FITC-DNA, fluorescence polarization, uHTS; Nuclear receptor subfamily 1 group D member 1 (Homo sapiens), P20393; Rev-erbα–FITC-DNA binding, 90 min; activity, % at 10 µM; 0.79% of 370,000 active;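 active means activity above about 14%, limit read from the data; passing the limit was not always enough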;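 further: 0% = DMSO wells with 35 nM protein and 100% = DMSO wells with 750 nM protein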
NR2E3 ag-2 = NR2E3 agonists in two-hybrid cells, primary screen, cell-based, luminescence, CHO-S, Gal4-NCOR/VP16-NR2E3; luciferase; 0.35% of 360,000 active; AID 602229, 2012; inhibition of corepressor binding, % at 3.98 µM;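 active means inhibition above the mean of all tested compounds plus 3 SD, cut at about 70% in these data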;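 further: 0% = DMSO with NR2E3 transfected cells and 100% = cells lacking NR2E3 construct; higher means lower luciferase signal from less NR2E3 corepressor binding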
rCAG binder = binders of r(CAG) RNA repeats, primary screen, biochemical, fluorescence; 1.3% of 370,000 active; r(CAG) RNA repeat, TO-PRO-1 dye displacement fluorescence; inhibition, % at 3 µM; AID 651821, 2012;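 active means inhibition above the plate cutoff, the mean of all test compounds on that plate plus 3 SD, cut at about 35% in these data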;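 further: 0% = DMSO alone and 100% = 100 µM mitoxantrone as full dye displacement; higher means more dye released from RNA so lower well fluorescence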
NR1D1 mod conf = modulators of Rev-erb alpha DNA binding, confirmation, biochemical, FITC-DNA, fluorescence polarization, single point; shares compounds with Rev-erbA mod; 90 min; activation, % at 25 µM; 61% of 3,000 active; AID 1259319, 2017;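 active means activation at or above a set limit, or at least 3 SD above the negative control mean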;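 further: 0% = 35 nM protein with DMSO and 100% = 750 nM protein high control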
RORg DNA counter = modulation of RORgamma DNA binding, dose response, counter-screen for Rev-erb alpha modulator project, biochemical, fluorescence polarization, FITC-DNA; shares compounds with Rev-erbA mod; purified RORgamma protein-FITC-DNA binding; IC50, µM; 8% of 910 active; AID 1259320, 2017;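 active means Compounds whose fitted half-maximal concentration for disrupting protein-DNA binding is below 10 micromolar; the record names Rev-erb in its text, so the target is in doubt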
Active calls of the source: *; i = inactive; / = no result given.

SMILES	PG9 Ab binder	NR2E3 ag-1	Rev-erbA mod	NR2E3 ag-2	rCAG binder	NR1D1 mod conf	others
O=C(NCc1ccccc1)[C@@H]1CCCN1C(=O)[C@H]1CCCN1C(=O)c1ccccc1C(F)(F)F	-1	/	-1	/	-3	/
Cc1nc(NC(=O)c2ccccc2)sc1Cc1ccc2c(c1)OCO2	-2	2	3	-156	3	/
Oc1ccc(/C=N/N=C/c2ccc(O)c(O)c2)cc1O	-6	-1	-4	-4	1	/
CN(C)c1ccc(NC(=O)CN2CCc3ccccc3C2)cc1	-7	2	-3	-93	-6	/
CC(=O)c1sc2nc(-c3ccco3)ccc2c1N	-1	-3	-11	-19	35	/
COc1ccccc1-c1cc(-c2ccccc2)nc(SC(C(N)=O)c2ccccc2)c1C#N (stereo not given)	8	6	39*	-15	4	20*
O=[N+]([O-])c1cc(F)c2cccnc2c1O	-3	3	1	29	3	/
COc1ccc(-n2c3c(cc(C(=O)NCC(=O)c4ccccc4)c2=O)C(=O)CC(C)(C)C3)cc1	0	1	19*	2	2	8
CCOc1cc(C=O)c(Br)cc1OC1CCCC1	3	15	22*	12	-2	12
Cc1ccc(-n2nc3c(c2NC(=O)c2ccc(OC(C)C)cc2)CS(=O)C3)cc1 (stereo not given)	0	-1	-1	3	-8	/
CCCn1c(-c2cccs2)nc2c1c(=O)[nH]c(=O)n2Cc1ccccc1	1	-5	23*	-15	0	2
O=C(c1ccccc1)N(C(=O)c1ccccc1)N1CCCC1	0	/	-5	-1	-2	/
CCOc1ccccc1NC(=O)CSC1=C(C#N)C(c2ccco2)C(C(=O)Nc2nc3ccccc3s2)=C(C)N1 (stereo not given)	1	1	66*	-26	16	54*	RORg DNA counter=>40
O=C(Nc1ccncc1)c1ccc(S(=O)(=O)Nc2ccccc2)cc1	2	-1	-1	12	3	/
N#CCCCc1cn(-c2ccc(-c3noc4c3C(=O)N(CC(=O)N3CCOCC3)CC4)cc2)nn1	/	/	5	/	0	/
Cc1c(N2C(=O)/C(=C/c3ccc(N(C)C)cc3)N(C)C2=S)c(=O)n(-c2ccccc2)n1C	-17	/	22*	10	0	19*
c1ccc(OCCNc2ccn3nc(-c4ccco4)cc3n2)cc1	0	/	1	-51	10	/
COc1cccc(CNc2nc3ccc(C)cc3n3cnnc23)c1	2	-1	26*	-10	2	7
O=c1[nH]c(/C=C/c2ccccc2OC(F)F)nc2c1cnn2-c1ccccc1	3	-3	24*	-16	11	5
COc1cccc(CNC(=O)[C@H]2CCCN2C(=O)[C@H]2CCCN2C(=O)c2ccc(Cl)cc2)c1	-1	/	-4	/	2	/
Cc1cc(OCC(=O)Nc2ccccn2)c2c(C)c(C)c(=O)oc2c1	-1	1	33*	-18	-1	2
O=C(Cn1cnc2c(NC(=O)OCc3ccccc3)ncnc21)NCc1ccccn1	1	4	-1	-37	0	/
CCOC(=O)c1ccc(NC(=O)CSc2nnc(-c3cc(-c4ccccc4)n[nH]3)n2N)cc1	/	/	10	/	12	/
CCOc1cc(C(=O)N(C)CC(=O)Nc2cccc3ccccc23)ccc1OC	-1	2	1	2	3	/
CCCCN(C)C1=CC2=CC(=C(C#N)C#N)CCC2CC1 (stereo not given)	-10	1	69*	-42	-420	34*	RORg DNA counter=>40
SMILES	PG9 Ab binder	NR2E3 ag-1	Rev-erbA mod	NR2E3 ag-2	rCAG binder	NR1D1 mod conf	others
O=S(=O)(N1CCCCC1)N1CCN(CC(O)COc2ccc3cc(Br)ccc3c2)CC1 (stereo not given)	12*	8	100*	1	1	49*	RORg DNA counter=i
Cc1ccc(-n2cccc2/C=C2\C(=N)N3N=C(C(C)C)SC3=NC2=O)cc1	-1	-1	-8	-16	24	/
O=C(NN1C(=O)/C(=C/c2ccc(O)cc2)SC1=S)c1cccc(O)c1	-3	3	27*	-21	-28	16
C/C(CC(=O)Nc1ccc2c(c1)OCCO2)=N\NC(=O)Cc1ccc(Cl)cc1	1	0	5	-10	5	/
Nc1cc(S(=O)(=O)C(F)(F)F)ccc1C(=O)O	0	-2	3	20	2	/
Nc1ccc2ccccc2c1N=Nc1ccccc1	-3	/	23*	-24	9	27*
O=S(=O)(NCCc1csc(-c2cccnc2)n1)c1cccs1	0	-3	24*	-38	3	-5
CC(C)CC(N)c1csc(NC(=O)Nc2ccccc2C(C)C)n1 (stereo not given)	1	/	-1	-1	11	/
COc1cc(NC(=O)c2cc(-c3cccnc3)nc3ccc(Br)cc23)cc(OC)c1	3	3	31*	15	4	20*
CCCc1cc2c(=O)c(-c3nc4ccccc4s3)c(COCC(=O)O)oc2cc1O	0	/	30*	-121	55*	18
COc1ccc(NC(=O)c2oc3cc(C)c(C)cc3c2C)c(OC)c1	-1	2	21*	6	4	4
CC(C)CCn1c(SCC(=O)NC2CCS(=O)(=O)C2)nc2cc(Cl)ccc2c1=O (stereo not given)	5	-6	21*	0	4	21*
N#Cc1cccc(NC(=O)CSc2n[nH]c(=O)[nH]c2=O)c1	1	0	-1	1	2	/
CCC(C)(C)C1CCc2c(sc(NC(=O)c3cccs3)c2C(N)=O)C1 (stereo not given)	-1	-6	29*	2	9	16
CCC(C)c1ccc(-c2cc(C(=O)OCC(=O)Nc3cc(C)on3)c3ccccc3n2)cc1 (stereo not given)	2	1	-2	-96	3	/
C/C(N)=C(/C#N)C(=O)CSc1cc(C)c2cc(C)cc(C)c2n1	2	2	50*	-5	5	27*
CC1(c2nnnn2Cc2ccccc2)CCC(=O)N1Cc1ccc(F)cc1 (stereo not given)	0	/	-8	-3	-2	/
O=C1c2ccccc2NC(c2ccc(-c3ccccc3F)o2)N1O (stereo not given)	-1	4	24*	-89	6	21*

Assay outcomes deposited in PubChem BioAssay by several laboratories.
